PfG6PD inh: PfG6PD (Plasmodium falciparum) enzyme inhibition; 0.78% of 350,000 active; inhibition, % at 20 µM; PfGluPho enzyme, NADPH resazurin-diaphorase fluorescence;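 active means inhibition reaching at least a set limit at 20 µM in the primary screen, cut at about 59% in these data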;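 further: 0% = DMSO wells with substrate and 100% = DMSO wells lacking glucose-6-phosphate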
Diaph act CS: diaphorase activation or chemical reduction counter-screen. activation factor at 20 µM. Diaphorase/resazurin coupled assay, resorufin fluorescence, 16 min; hits give high values; 1 = vehicle wells, 0 = NADH-free wells. 0.005% of 190,000 active. AID 1229;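 active means diaphorase activity raised at least twofold by the compound at 20 µM; inactive means activation factor below 2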
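Material: Clostridium kluyveri diaphorase, purified enzyme; Quantity: enzyme 0.07 U/mL final; Medium: HEPES pH 7.4 buffer with MgCl2 and Tween 20; Dosing: single compound dose of 20 µM, 1% DMSO final; Schedule: 16 min reaction at room temperature; Measured by: red resorufin fluorescence at 544/590 nm excitation/emission.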
HKDC1 inhibitor: blocks human hexokinase HKDC1 activity | Q2TB90 | recombinant HKDC1, G6PDH/diaphorase resazurin coupled fluorescence | inhibition, % at 20 µM | 0.16% of 340,000 active;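 active means inhibition above about 35% when tested at 20 µM, limit read from the data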;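 further: plate controls were DMSO wells with enzyme for no effect and DMSO wells lacking enzyme for full effect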
Target sequence (Q2TB90 whole entry, looked up): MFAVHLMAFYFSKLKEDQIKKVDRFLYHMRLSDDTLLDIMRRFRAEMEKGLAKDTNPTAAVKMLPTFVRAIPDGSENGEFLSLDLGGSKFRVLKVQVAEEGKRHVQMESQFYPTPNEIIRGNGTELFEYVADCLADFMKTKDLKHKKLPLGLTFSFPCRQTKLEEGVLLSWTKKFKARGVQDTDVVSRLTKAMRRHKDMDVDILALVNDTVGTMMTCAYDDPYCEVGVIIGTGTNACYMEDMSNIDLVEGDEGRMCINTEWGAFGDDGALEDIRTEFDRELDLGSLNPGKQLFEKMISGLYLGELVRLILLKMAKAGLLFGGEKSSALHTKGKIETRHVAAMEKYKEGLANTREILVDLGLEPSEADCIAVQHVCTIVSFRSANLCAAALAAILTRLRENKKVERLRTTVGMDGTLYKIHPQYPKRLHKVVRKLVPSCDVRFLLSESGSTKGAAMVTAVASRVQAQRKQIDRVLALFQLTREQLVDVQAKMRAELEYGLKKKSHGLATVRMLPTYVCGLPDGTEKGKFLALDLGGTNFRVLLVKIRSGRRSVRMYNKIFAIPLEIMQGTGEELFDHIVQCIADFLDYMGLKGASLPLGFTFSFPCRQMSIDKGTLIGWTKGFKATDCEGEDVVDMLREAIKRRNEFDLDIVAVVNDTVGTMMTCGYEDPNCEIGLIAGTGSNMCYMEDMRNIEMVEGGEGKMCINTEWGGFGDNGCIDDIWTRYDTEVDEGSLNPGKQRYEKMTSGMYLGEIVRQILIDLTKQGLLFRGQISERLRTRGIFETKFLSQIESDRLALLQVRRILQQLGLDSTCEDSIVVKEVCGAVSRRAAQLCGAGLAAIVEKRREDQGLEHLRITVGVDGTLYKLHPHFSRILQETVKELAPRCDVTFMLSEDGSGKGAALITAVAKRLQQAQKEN
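Test system: Recombinant HKDC1 (HK5) hexokinase enzyme, produced in-house | Input: HKDC1 at 5 µg/mL | Buffer or medium: Tris pH 8.0 buffer with MgCl2, Tween-20, BSA, BME | Schedule: 90 min reaction incubation at room temperature, dark | Technique: Resazurin-to-resorufin fluorescence via G6PDH and diaphorase coupling, 525/613 nm | Controls: DMSO wells with and without enzyme mix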
Diaph inh CS: counter-screen for diaphorase-based assays: diaphorase inhibitors and chemical oxidizers; 0.69% of 190,000 active; diaphorase resazurin-to-resorufin fluorescence, NADH, 16 min; bacterial (C. kluyveri) enzyme, not human; inhibition, % at 20 µM;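 active means primary screen inhibition at 20 µM above a set limit, cut at about 50% in these data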;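 further: plate controls were DMSO with full reaction for no effect and wells lacking NADH for full effect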
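System: Diaphorase enzyme from Clostridium kluyveri | Amount: Enzyme working solution with 0.14 U/mL diaphorase | Benchmarks: No-NADH positive control and DMSO neutral control | Signal: Fluorescence of resorufin formed from resazurin, Ex 544/Em 590 nm | Schedule: 16-min room-temperature incubation before reading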
G6PDH CS: inhibits Leuconostoc G6PDH, flagging false hits in G6PDH-based assays; Purified L. mesenteroides G6PDH, diaphorase/resazurin coupled fluorescence, 45 min; inhibition, % at 5 µM; 0.12% of 200,000 active; AID 1020; in the data active means inhibition above about 50%
HKDC1 act conf2: HKDC1 (human) activation, single-dose confirmed; recombinant HKDC1, G6PDH/diaphorase resazurin fluorescence; hits give low values; inhibition, % at 20 µM; shares compounds with HKDC1 inhibitor; 14% of 740 active;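 active means inhibition at or below a set negative limit, negative inhibition meaning the enzyme was activated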
Numbers without * were called inactive; nt = no result shown. Most compounds without a hit are left out; they make up all but 1.2% or so of the library.

SMILES	PfG6PD inh	Diaph act CS	HKDC1 inhibitor	Diaph inh CS	G6PDH CS	HKDC1 act conf2
Oc1ccc(-c2csc(Nc3ncccn3)n2)cc1O	19	0.5	1	52*	29	nt
COc1cc(NS(=O)(=O)c2ccc(NC(=O)c3ccc(F)cc3)cc2)ncn1	-5	nt	-59	nt	nt	-33
Cc1onc(-c2ccccc2)c1C(=O)NNC(=S)NC(=O)/C=C/c1cccs1	-44	0.8	-57	17	-3	-23
CCN(c1ccccc1)S(=O)(=O)c1cc2c(cc1C)NC(=O)CO2	-17	nt	0	nt	nt	nt
O=S(=O)(/N=C/c1c(O)ccc2ccccc12)c1ccccc1	29	nt	44*	nt	nt	20
CCNc1ccc(Br)cc(C(=O)/C=C/c2c(Cl)cccc2Cl)c1=O	29	0.6	37*	44	22	-3
CC(C)n1c2ccccc2c2nnc(SCC(=O)OCN3C(=O)c4ccccc4C3=O)nc21	9	0.4	17	57*	-5	nt
CCCCCn1c(=O)[nH]c2cc(C(=O)NCCc3ccc(OC)c(OC)c3)ccc2c1=O	-6	0.9	-3	6	4	nt
O=C(O)[C@@H](c1ccccc1)N1Cc2ccccc2C1=O	-4	1.1	52*	-8	4	44
Cc1ccc(OCc2nnc(NC(=O)c3ccco3)s2)cc1	-22	1	-3	3	-4	nt
C=CCOc1ccc(C=NNc2ccc(S(=O)(=O)Nc3ccccc3C(=O)O)cc2[N+](=O)[O-])cc1OC	-24	nt	51*	nt	nt	-4
COc1ccc(NC(=O)CN(c2ccccc2)S(=O)(=O)N(C)C)cc1OC	4	1	-6	1	11	nt
O=C(CN(Cc1ccccc1Cl)C(=O)CNS(=O)(=O)c1ccc(F)cc1)NCC1CCCO1 (stereo unspecified)	-12	nt	-10	nt	nt	nt
O=C(CCl)N1c2ccccc2Sc2c1ccc1ccccc21	23	nt	44*	nt	nt	5
O=C(O)c1cccc(-c2ccc(/C=c3/sc4nc5ccccc5n4c3=O)o2)c1	27	nt	48*	nt	nt	-8
CCCC(=O)N1CCN(c2nc3c(OC)ccc(Cl)c3s2)CC1	8	nt	1	nt	nt	nt
COc1ccc(C=C2C(=O)OC(C)(C)OC2=O)cc1OC	-13	nt	-1	nt	nt	nt
c1ccc(Nc2cc(Nc3ccccc3)[nH]n2)cc1	32	0.7	-47	26	0	-20
O=c1c(CO)cc(CO)cc(CO)c1O	-8	nt	-5	nt	nt	nt
O=C1C(Cl)=C(N2CCCCC2)C(=O)C(Cl)=C1c1cnc(N2CCCCC2)s1	88*	0.4	70*	62*	34	49
COC(=O)c1cn(CCOc2ccccc2)c2ccccc12	5	0.8	7	19	-26	nt
CC(C)(C)c1ccc(OCC(=O)NCC(c2cccs2)N2CCOCC2)cc1 (stereo unspecified)	17	nt	-2	nt	nt	nt
COc1cc(/C=C2\SC(N)=NC2=O)cc(Cl)c1O	23	nt	16	nt	nt	nt
Cn1c2ccccc2c2nnc(SCC(=O)Nc3cccc(O)c3)nc21	-2	nt	3	nt	nt	nt
O=c1c(-c2ccccc2)c[nH]n1-c1cccc([N+](=O)[O-])c1	52	0.9	-6	12	4	nt
SMILES	PfG6PD inh	Diaph act CS	HKDC1 inhibitor	Diaph inh CS	G6PDH CS	HKDC1 act conf2
NS(=O)(=O)c1cccc(NC(=O)COC(=O)CCC2CCCC2)c1	10	nt	-3	nt	nt	nt
CCOC(=O)CN1C(=O)S/C(=C\c2ccc(-c3cccc(C(=O)O)c3C)o2)C1=O	16	nt	4	nt	nt	nt
CC(C)CNC(=S)N(Cc1ccco1)Cc1cc2cc3c(cc2[nH]c1=O)OCCO3	21	0.8	-5	21	-16	nt
O=C(CCNC(=O)c1ccc([N+](=O)[O-])cc1)NCCC1=CCCCC1	5	nt	35*	nt	nt	-26
COC(=O)c1sc(NC(=O)CSc2nc3nc(C)cc(C)n3n2)c(C(=O)OC)c1C	44	nt	35*	nt	nt	26
COc1ccc(C(=O)Nc2cc(Cl)ccc2OC(=O)c2ccc(OC)cc2)cc1	34	0.8	-2	16	6	nt
CCOC(=O)C1=C(Cc2ccc(OC)cc2)C(=O)c2ccccc2C1=O	95*	0.7	71*	31	57*	56
COC(=O)[C@@]1(C)[C@H]2C(=O)N(Cc3ccccc3)C(=O)[C@H]2[C@H]2CN=C(SCc3ccc(C)cc3)N21	4	nt	2	nt	nt	nt
CCOC(=O)c1c(C)[nH]c(C2=NNC(=Nc3ccccc3)SC2)c1C	15	0.9	-306	6	-14	-141*
O=c1[nH]c(=O)c2nc3c4ccccc4c4ccccc4c3nc2[nH]1	3	0.6	37*	38	12	-2
N#Cc1c(SCC(=O)Nc2nc3ccccc3s2)sc2c(O)cc(=O)[nH]c12	12	nt	28	nt	nt	nt
CCN1CCN(c2cc3c(nn2)Oc2ccccc2N3C)CC1	-9	0.9	-44	10	2	-4
O=C(O)c1ccc2ncsc2c1	4	nt	41*	nt	nt	48
COc1cccc(/C=C/C(=O)OCC(=O)NC(=O)NC2CCCCC2)c1	7	nt	0	nt	nt	nt
CCCCCCCC(=O)C(C)C(=O)N(C)[C@H](Cc1ccc(OC)cc1)C(=O)N(C)[C@H](C(N)=O)C(C)C (stereo partly specified)	15	nt	-3	nt	nt	nt
O=C(NCc1ccncc1)C(=O)N/N=C/c1ccc(OCc2ccccc2)cc1	-30	0.9	-58	6	-3	-16
CCCc1nc2oc3c(NCc4ccccn4)ncnc3c2c2c1COC(C)(C)C2	52	0.6	34	36	-8	23
COc1cccc(/C=C2\CCC(C3CCCC3)C2=O)c1 (stereo unspecified)	8	nt	3	nt	nt	nt
CCC(NC(=O)c1ccncc1)c1ccccc1 (stereo unspecified)	-18	nt	6	nt	nt	nt
COc1ccc(CNc2cc(NCCCO)c([N+](=O)[O-])c3nonc23)cc1	14	0.4	18	61*	30	nt
COc1ccc2cc(/C=N/NC(=O)c3c(Cl)cnn3C)c(Cl)nc2c1	-5	1.1	-75	-9	-2	-13
CC1=NNC(=O)/C1=C\c1cn(-c2ccccc2)nc1-c1ccc(Cl)cc1	-2	0.9	37*	14	2	2
CCOC(=O)N1CCc2c(sc(NC(=O)CN(CC)CC)c2C#N)C1	-11	nt	-3	nt	nt	nt
O=S(=O)(c1ccccc1)N1CCN=C1SCc1ccc(Cl)c(Cl)c1	21	0.9	-4	12	19	nt
O=S(=O)(NC1c2cccc3cccc(c23)C1N1CCNCC1)c1ccccc1 (stereo unspecified)	-42	0.6	-56	36	-24	-95*
O=C1CCC(C(=O)Nc2cc(C(F)(F)F)ccc2-n2cncn2)=NN1	-9	nt	-7	nt	nt	nt
Cc1ccccc1S(=O)(=O)c1c(C)cc(C)n(CC(C)C)c1=O	-13	1	71*	2	5	-6
COc1ccc(-c2cc(N)n(CCC#N)n2)c(OC)c1	-2	0.9	40*	8	3	-35
N#Cc1c(-c2cccnc2)c2c([nH]c1=S)CCCC2	58	0.7	6	25	-4	nt

Screening data from PubChem BioAssay.
